# Assay outcomes as filed in PubChem.
# ABCG2 block = inhibitors of human ABCG2 transporter, ABCB1 counter-screen; hit rate 0.1% among 190,000; inhibition, % at 6.6 µM; IgMXP3 cells, JC-1 efflux, flow cytometry;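 active means inhibition above 80%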;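 further: 0% = DMSO and 100% = nicardipine control wells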
# Target sequence (Q9UNQ0 whole entry, looked up): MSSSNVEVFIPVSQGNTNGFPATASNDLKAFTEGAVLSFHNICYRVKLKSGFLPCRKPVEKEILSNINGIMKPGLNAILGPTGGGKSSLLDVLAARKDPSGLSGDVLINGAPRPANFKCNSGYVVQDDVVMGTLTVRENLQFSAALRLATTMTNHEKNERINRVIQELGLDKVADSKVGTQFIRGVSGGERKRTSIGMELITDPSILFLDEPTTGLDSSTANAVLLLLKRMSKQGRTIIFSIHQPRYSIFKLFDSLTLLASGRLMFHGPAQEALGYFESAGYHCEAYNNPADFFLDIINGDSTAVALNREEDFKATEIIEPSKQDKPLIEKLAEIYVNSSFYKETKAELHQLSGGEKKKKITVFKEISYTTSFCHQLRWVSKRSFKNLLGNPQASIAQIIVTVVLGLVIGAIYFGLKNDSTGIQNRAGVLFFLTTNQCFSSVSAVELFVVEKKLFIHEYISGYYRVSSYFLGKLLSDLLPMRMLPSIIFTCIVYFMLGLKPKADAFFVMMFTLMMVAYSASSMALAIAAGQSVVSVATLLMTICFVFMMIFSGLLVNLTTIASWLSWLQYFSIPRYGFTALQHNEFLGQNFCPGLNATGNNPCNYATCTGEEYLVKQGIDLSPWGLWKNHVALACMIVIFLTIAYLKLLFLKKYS
#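 System: two drug-resistant human cell lines, ABCG2 and ABCB1; controls: nicardipine high and DMSO low controls; times: 10 min exposure at 25 °C with rotation, no wash; detection: flow cytometry of retained JC-1 fluorescence; read-out basis: percent efflux inhibition, scaled nicardipine 100% to DMSO 0%; doses: one concentration, 6.6 µM final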
# Lmaj promast = Leishmania major promastigote growth inhibition | Leishmania major promastigotes, resazurin fluorescence viability | inhibition, % at 10 µM | hit rate 9% among 200,000 | AID 1063; in the data active means inhibition above about 50%;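 further: promastigotes grown with compound for 44 hours at 28 °C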
# RAM network inh = inhibitors of the yeast RAM network; S. cerevisiae dse1pr::URA3 reporter, 5-FOA growth OD615, 2 d; analog-sensitive cbk1-as2 kinase mutant strain; inhibition, % at 50 µM; hit rate 1.8% among 190,000; AID 868;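 active means inhibition above a set limit, 3 SD over mean compound inhibition, cut at about 8.4% in these data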;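 further: 0% = DMSO-only wells with no growth and 100% = 10 µM 1-NA-PP1 full growth; inhibition rescues growth on 5-FOA so higher OD means more RAM inhibition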
# ABCB1 inh = inhibitors of human ABCB1 transporter, ABCG2 counter-screen; P08183; CCRF-Adr cells, JC-1 efflux, flow cytometry; inhibition, % at 6.6 µM; hit rate 0.067% among 190,000; AID 1326; in the data active means inhibition above about 40%;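 further: 0% = vehicle and 100% = reference inhibitor; higher value means more JC-1 retained so stronger ABCB1 efflux block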
# WT yeast gro inh = growth inhibition of WT yeast, mitochondrial fusion screen; mitochondrial fusion phenotypic screen, WT strain; inhibition, % at 10 µM; hit rate 2.1% among 190,000; AID 1362; in the data active means inhibition above about 58%; tested in S. cerevisiae
# The depositor's hits bear a star. Shown are actives, neighbours in structure and some others; about 12% of the full set was active somewhere.
SMILES,ABCG2 block,Lmaj promast,RAM network inh,ABCB1 inh,WT yeast gro inh
O=C(C1CC(=O)N(C2CCCC2)C1)N1CCN(c2ccccc2F)CC1 (configuration not stated),3.0,-3.4,0.8,0.6,-15.9
O=C(CN1CCN(c2ccccn2)CC1)Nc1cccc(S(=O)(=O)N2CCCC2)c1,18.3,14.6,3.8,2.3,0.8
Cc1cc(Oc2ccc(C(C)(C)C)cc2)nc(N2CCOCC2)n1,1.6,-0.9,-0.9,0.4,75.4*
COc1ccc(C(=O)/C=C/c2ccccc2C(F)(F)F)cc1,29.3,53.7*,6.0,1.0,23.1
CCOc1ccc(NC(=S)N(CCc2c(C)[nH]c3ccc(C)cc23)Cc2cccnc2)cc1,2.2,99.8*,1.1,0.6,4.6
Cc1cc(NC(=S)N(Cc2cccc(Br)c2)CC2CCC(C(=O)O)CC2)ccc1Cl (configuration not stated),2.8,-0.8,3.8,0.8,71.0*
CCN(CC)S(=O)(=O)c1cccc(C(=O)OCC(=O)C23CC4CC(CC(C4)C2)C3)c1,9.2,-0.6,3.4,1.7,16.4
CCC(C)(C)n1nnnc1CN(Cc1cc2cc(OC)ccc2[nH]c1=O)C1CCCC1,6.1,98.5*,0.2,1.5,-11.5
CC(=O)OC[C@H]1O[C@H](C/C=N/OC[C@@H](O)[C@H]2O[C@@H]3OC(C)(C)O[C@@H]3[C@H]2O)C=C[C@@H]1OC(C)=O,0.0,12.3,2.9,0.9,-7.4
CC(C)(C)OC(=O)COc1cc(OCC(=O)OC(C)(C)C)c2c(=O)cc(-c3ccccc3)oc2c1,9.3,50.3*,4.9,4.8,-21.1
COc1ccc(C=O)cc1OS(=O)(=O)c1ccccc1[N+](=O)[O-],40.6,90.4*,-0.4,2.1,-0.4
COc1cccc(CN2CCCN(S(=O)(=O)c3ccc(Br)cc3)CC2)c1,-5.2,92.6*,1.3,0.5,26.4
Clc1ccccc1-c1nnc(-c2ccc3c(c2)OCO3)o1,41.4,2.9,5.4,0.3,0.1
O=C(Nc1nccs1)c1cn(-c2ccccc2)nc1-c1ccncc1,18.0,4.7,1.5,1.8,8.9
Cc1cc(C)n(CCN(C)c2nc3nonc3nc2NC2CC2)n1,-0.6,-6.5,0.7,-2.9,-12.5
CCN(CC)c1ccc(/C=N/NC(=O)OC)c(O)c1,2.6,-4.5,-0.1,0.5,-15.1
NNC(=O)C12CC3CC(C1)CC(n1ncnn1)(C3)C2,-1.1,-6.4,0.9,0.3,-3.7
CN(C)CCCN(C(=O)CCc1ccccc1)c1nc2c(F)cccc2s1,1.9,40.7,1.8,1.1,60.1*
COc1ccc(S(=O)(=O)NCc2ccc(C(=O)N3CCc4ccccc4C3)cc2)cc1,4.6,6.7,4.6,0.9,19.1
CSc1ccc(Cl)c(C(=O)OCC(=O)N(C)CCC#N)c1,2.6,-4.7,-0.1,0.6,-0.2
COc1ccc2nc(Nc3sc4c(c3C(N)=O)CCCC4)sc2c1,-10.1,8.3,0.6,-1.1,9.0
Cc1ccc(C(=O)NCCN2C3=NC[C@H](C)N3C[C@H]2Cc2ccc(O)cc2)cc1Br,-0.5,3.1,0.6,0.2,2.6
CCOC(=O)c1csc(NNC=O)n1,1.9,-4.6,0.9,-0.2,11.6
CCOC(=O)c1sc2c(c1C)C(c1cccs1)C1=C(CCCC1=O)N2 (configuration not stated),3.5,63.6*,0.4,1.4,18.0
CC(=O)Nc1ccc(N(C(=O)c2ccco2)C(C(=O)NC2CCCC2)c2ccc(N3CCOCC3)cc2)cc1 (configuration not stated),0.1,-2.9,2.4,0.2,17.2
CN(Cc1ccccc1)C(=O)COC(=O)c1ccccc1NS(=O)(=O)c1cccc(N)c1,-3.5,-4.8,1.6,0.2,-18.8
O=C(c1ccc(Cn2c(=O)[nH]c3ccccc3c2=O)cc1)N1CCN(c2ccc(Cl)cc2)CC1,7.5,95.9*,6.0,3.3,53.7
O=C(Nc1nnc(-c2ccc3c(c2)OCCO3)o1)C1CCCCC1,13.8,72.4*,1.7,1.1,0.8
COc1cccc(CNC(=O)C(C(=O)NCc2cccc(OC)c2)c2ncc(C(F)(F)F)cc2Cl)c1,1.6,1.0,2.2,6.2,-13.4
Cc1cc(C)nc(N/N=C2/CCCC/C2=C\c2ccccc2)n1,0.3,99.8*,-0.3,0.1,30.4
